About 2,000 (0.61%) of roughly 330,000 compounds were called active.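 Rule for the calls: active = inhibition above that plate's mean sample inhibition plus 3 SD (cut at about 26% in these data); inactive = the rest.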 Shown is part of a subset that was picked to be rich in actives.
Experiment: nonselective Gq signaling inhibition in CHO cells – cell-based, fluorescence, Fluo-8 calcium dye, counter-screen for OX1R antagonist project, primary screen (AID 463079);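 note: 0% = ATP-challenged DMSO wells and 100% = DMSO wells without ATP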
Settings: parental CHO-K1, ATP-induced calcium, Fluo-8 fluorescence; at 5.6 µM; hits give high values
Outline: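 Material: parental CHO cells / Compound: single nominal dose of 5.6 µM per compound / Signal: Fluo-8 fluorescence / Replicates: singlicate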
For O=C(CN1C(=O)NC(Cc2c[nH]c3ccccc23)C1=O)Nc1ccccc1C(F)(F)F (centres undefined), the inhibition was -8.55% (inactive).
With Fc1ccccc1COc1cccc2cccnc12 the inhibition was -22.9% (inactive).
For COCCCNC(=O)c1ccc(CNS(=O)(=O)c2ccc(NC(C)=O)cc2)cc1, the inhibition was -6.87% (inactive).
With COc1ccccc1CNS(=O)(=O)c1c(C)[nH]c(C)c1C(=O)N1CCCCC1 the inhibition was -7.23% (inactive).
For COc1ccc(N2CCN(C(=O)CCc3nc(-c4ccc(C)cc4)no3)CC2)cc1, the inhibition was -13.6% (inactive).
With CCCCNC(=O)C(C)N(CCN(C)C)C(=O)CCCCCN1C(=O)NC(c2ccc(Cl)cc2)C(C(=O)OCc2ccccc2)=C1C (centres undefined) the inhibition was -17% (inactive).
For O=C(O)/C=C/c1ccc(OCCCF)cc1, the inhibition was -5.89% (inactive).
For CN(C)S(=O)(=O)c1ccc(Oc2ccc(S(=O)(=O)N(C)C)cc2)cc1, the inhibition was 53.5% (active).
For COc1ccc(C(=O)Nc2cc(C)ccc2NC(=O)COc2ccccc2)cc1, the inhibition was -7.7% (inactive).
In the case of Cc1nnc(C)c2c(C)n(N)c(C)c12, the inhibition is reported as 4.12% (inactive).
For O=C(Nc1ccc(NC(=O)c2ccco2)c(Cl)c1)c1cccc([N+](=O)[O-])c1, the inhibition was -6.79% (inactive).
In the case of Cc1nn(C)cc1C(=O)c1ccccc1, the inhibition is reported as -6.65% (inactive).
For COC(=O)c1sc(-c2ccc(C(C)(C)C)cc2)cc1NC(=O)/C=C/C(=O)O, the inhibition was 38.8% (active).
With CCOc1ccccc1OCC(=O)Nc1ccccc1C(=O)NC1CC1 the inhibition was 14.9% (inactive).
For NC(=O)c1ccc(-c2csnn2)cc1, the inhibition was -15.6% (inactive).
With COc1cc(C(=O)NCc2nnc(SCC(=O)c3ccc(Cl)cc3)o2)cc(OC)c1OC the inhibition was -35.5% (inactive).
In the case of Cc1nn(C)cc1/C=C1\CCC/C(=C\c2cn(C)nc2C)C1=O, the inhibition is reported as 1.91% (inactive).
With CC(C)c1cc(C(N)=O)c(NC(=O)c2cccc(COc3ccc(Br)cc3)c2)s1 the inhibition was -12.5% (inactive).
For NC(N)=N/N=C/c1ccc(OCc2ccc(Cl)cc2Cl)cc1, the inhibition was 64.6% (active).
In the case of CCOC(=O)Cn1c(-c2cccnc2Cl)nc2ccccc21, the inhibition is reported as 6.66% (inactive).
With c1ccc2c(c1)OCC(CNc1ncnc3nc[nH]c13)O2 (centres undefined) the inhibition was 76% (active).
For Cc1ccc(NC(=O)c2ccc(Cl)nc2)cc1S(=O)(=O)N1CCOCC1, the inhibition was -8.73% (inactive).
With COc1cc(F)c(C2=CC(=O)CC(C)(C)C2)cc1F the inhibition was -13.2% (inactive).
In the case of Cc1ccc(N2CCN(S(=O)(=O)N(C)C)CC2)cc1Cl, the inhibition is reported as -18.3% (inactive).
For Cn1nc(C(F)(F)F)c(C(=O)Nc2cccc(C(F)(F)F)c2)c1SCc1ccc(Cl)cc1, the inhibition was 56.3% (active).
In the case of COc1ccc(S(=O)(=O)N2CCN(c3ncnc4c(-c5ccccc5)nsc34)CC2)cc1, the inhibition is reported as -9.64% (inactive).
For CC(=O)N1c2ccc(S(=O)(=O)N3CCCC(C(=O)Nc4cccc(Cl)c4)C3)cc2CC1C (centres undefined), the inhibition was -6.72% (inactive).
For CC[C@]12c3[nH]c4ccc(OC)cc4c3CCN1C(=O)C(CC(=O)NCc1ccco1)C[C@@H]2C(=O)N1CCN(C(=O)C2CC2)CC1 (some centres undefined), the inhibition was -3.18% (inactive).
With CCOC(=O)Cc1cc(=O)[nH]c(=O)[nH]1 the inhibition was -1.68% (inactive).
In the case of O=C1c2ccccc2C(=O)N1CCC#Cc1ccc2cc(C3(O)CCCCC3)oc(=O)c2c1, the inhibition is reported as -14.2% (inactive).
For Cc1cc(C)cc(Oc2nc3c(C)cccn3c(=O)c2/C=C(\C#N)C(=O)NC2CCS(=O)(=O)C2)c1 (centres undefined), the inhibition was -10.7% (inactive).
In the case of O=C1CC(N2CCN(C(c3ccccc3)c3ccccc3)CC2)C(=O)N1 (centres undefined), the inhibition is reported as -12.9% (inactive).
With CCOC(=O)c1ccc(NC(=O)CSc2nnc(COc3ccccc3OC)n2C)cc1 the inhibition was -24.5% (inactive).
With Cc1nc2ccccc2cc1OCc1ccc(F)cc1 the inhibition was 54.1% (active).
For CCOC(=O)N1CCN(C(=O)C2CCN(c3ncnc4c3sc3cccc(F)c34)CC2)CC1, the inhibition was 37.1% (active).
For O=C(CC(O)(C(F)(F)F)C(F)(F)F)Nc1ccc(Cl)c(Cl)c1, the inhibition was 72.5% (active).
With CN(c1ccccc1)S(=O)(=O)c1cc(C(=O)N2CCN(c3ncccn3)CC2)ccc1Cl the inhibition was -18.9% (inactive).
In the case of C/C(=N/NC(=O)CC(=O)N/N=C(\C)c1ccc([N+](=O)[O-])cc1)c1ccc([N+](=O)[O-])cc1, the inhibition is reported as -3.47% (inactive).
For CCn1nccc1C(=O)Nc1ccc(S(=O)(=O)NC23CC4CC(CC(C4)C2)C3)cc1, the inhibition was 61% (active).
For CC(C)Cc1cc(C(=O)Nc2cc(Br)ccc2O)no1, the inhibition was 43% (active).
With Cc1ccc2cc(CCNC(=O)c3ccc4c(c3)OCO4)c(=O)[nH]c2c1 the inhibition was -18% (inactive).
For OC(CNCCc1ccc(Cl)cc1Cl)COc1ccccc1 (centres undefined), the inhibition was -7.3% (inactive).
In the case of CCCCCCCNC(=O)C1(CC2CC(c3cccc(Br)c3)=NO2)CCN(C(=O)c2cc(OCC)c(OCC)c(OCC)c2)CC1 (centres undefined), the inhibition is reported as -43.7% (inactive).
In the case of COc1ccc(C)cc1S(=O)(=O)N1CCN(S(=O)(=O)c2cc(C(=O)O)ccc2C)CC1, the inhibition is reported as -11.5% (inactive).
In the case of COc1ccc(NC2CCCN(C(=O)c3ccncc3)C2)cc1 (centres undefined), the inhibition is reported as -8.33% (inactive).
With COc1cc(OC)cc(C(=O)Nc2ccc(S(=O)(=O)Nc3cc(C)on3)cc2)c1 the inhibition was -3.8% (inactive).
In the case of O=S(=O)(c1ccc(Cl)s1)N1CCC2(CC1)OCCO2, the inhibition is reported as -9.61% (inactive).
With CC(=O)c1c(C)[nH]c(C(=O)COC(=O)c2cccs2)c1C the inhibition was -6.37% (inactive).
With COCc1c(C(=O)OCC(=O)Nc2ccc(OC(F)F)cc2)oc2ccccc12 the inhibition was -11.9% (inactive).
For CC1(C)CC(N2CCN(C(c3ccccc3)c3ccccc3)CC2)=CC(=[N+]2CCCCC2)C1, the inhibition was 29.5% (active).
For CSc1nsc(NC(=O)Nc2ccccc2)n1, the inhibition was 18.8% (inactive).
In the case of COc1ccc(NC(=O)CC2SC(N3CCCCC3)=NC2=O)cc1OC (centres undefined), the inhibition is reported as -5.72% (inactive).
For OCCN(Cc1ccccc1)Cc1ccc(Cl)cc1, the inhibition was -28.2% (inactive).
With CC[C@]1(C(=O)OC)[C@H]2C(=O)N(Cc3ccccc3)C(=O)[C@H]2[C@H]2CN=C(SCc3ccc(C#N)cc3)N21 the inhibition was -26.6% (inactive).
In the case of Cc1cc(C)cc(OCC(=O)NC(C)c2ccccc2)c1 (centres undefined), the inhibition is reported as -19.1% (inactive).
With CC1=C(C)CC2C(=O)N(c3cccc4ccccc34)C(=O)C2C1 (centres undefined) the inhibition was -11.3% (inactive).
With COc1ccc(CNc2nccs2)cc1 the inhibition was -0.35% (inactive).
In the case of O=C(Nc1ccc(S(=O)(=O)Nc2ncccn2)cc1)C12CC3CC(CC(C3)C1)C2, the inhibition is reported as -8.7% (inactive).
In the case of O=S(N1CCCCCC1)C12CC3CC(CC(C3)C1)C2 (centres undefined), the inhibition is reported as -6.89% (inactive).
In the case of CN1CCN(C(=O)N2c3ccccc3CCc3ccccc32)CC1, the inhibition is reported as -14.7% (inactive).
With O=C(NCC(=O)N1CCCC(C(F)(F)F)C1)c1ccccc1F (centres undefined) the inhibition was -5.99% (inactive).
In the case of C=CCOc1cccc(C2C(C(=O)c3ccc(C)o3)=C(O)C(=O)N2CCCn2ccnc2)c1 (centres undefined), the inhibition is reported as 4.82% (inactive).
With COc1cc2c(cc1OC)C(C(=O)NCc1ccco1)C1c3ccccc3CCN1C2=O (centres undefined) the inhibition was -23.7% (inactive).
In the case of CCOC(=O)C1CCN(Cc2c(C(=O)N3CCOCC3)nc3c(C)cccn23)CC1, the inhibition is reported as -3.54% (inactive).
In the case of CCc1cccc(NC(=S)N(CCN(C)C)C2CCN(C(C)C)CC2)c1, the inhibition is reported as 1.41% (inactive).
In the case of O=c1c2ccccc2nc2n1C(CSCc1cccc(C(F)(F)F)c1)CS2 (centres undefined), the inhibition is reported as 40.1% (active).
For O=C(O)CSc1c2c(nc3cc(C(=O)Nc4cccc(C(F)(F)F)c4)ccc13)CCCC2, the inhibition was -7.81% (inactive).
In the case of O=C(Nc1cccc([N+](=O)[O-])c1)c1ccc2c(c1)OCO2, the inhibition is reported as -1.24% (inactive).
With O=C(CSc1nc(-c2ccccc2)cs1)Nc1cccc([N+](=O)[O-])c1 the inhibition was -15.2% (inactive).
In the case of COc1ccc(-c2noc(CN(C)S(=O)(=O)c3ccc(C)cc3)n2)cc1, the inhibition is reported as 38.9% (active).
In the case of CCCN1C(=O)C(NS(=O)(=O)c2ccc(N)cc2)(C(F)(F)F)C(C(=O)OC)=C1C (centres undefined), the inhibition is reported as -9.93% (inactive).
With COc1cccc(OCc2nnc3n2N=C(c2ccccc2)C(CC(=O)O)S3)c1 (centres undefined) the inhibition was -2.16% (inactive).
For Cc1ccc(S(=O)(=O)N(CC(=O)N2CCc3ccccc3C2)c2cccc(Cl)c2)cc1, the inhibition was -23.4% (inactive).
In the case of O=C(N/C(=C\c1ccc(O)cc1)C(=O)N1CCCCC1)c1ccccc1, the inhibition is reported as -2.82% (inactive).
For C/C(=N\NC(=O)Cc1ccccc1[N+](=O)[O-])c1cccnc1, the inhibition was -2.78% (inactive).
In the case of CC[C@]12c3[nH]c4cc(CCC(=O)N(C)C)ccc4c3CCN1C(=O)[C@@H](CC(=O)NCc1ccco1)C[C@@H]2C(=O)N1CCN(C(=O)c2ccco2)CC1, the inhibition is reported as -6.08% (inactive).
In the case of CCSc1nc(=S)n(CC)c(C)c1C(C)=O, the inhibition is reported as -1.19% (inactive).
In the case of CCOC(=O)N1CCN(C(=O)CSc2nc(=O)n3cccc(C)c3n2)CC1, the inhibition is reported as -15.5% (inactive).
In the case of O=C(CO/N=C/c1ccccc1O)NNC(=O)c1ccccc1Cl, the inhibition is reported as 2.58% (inactive).
With O=C(NC(Cc1ccccc1)C(=O)N1CCCC(C(F)(F)F)C1)c1ccccc1 (centres undefined) the inhibition was -16.7% (inactive).
With O=C(O)CC1S/C(=N\N=C/c2ccccc2O)N(c2ccc(O)cc2)C1=O (centres undefined) the inhibition was -10.7% (inactive).
With O=C(/C=C(O)/C=C/c1ccc(O)cc1)/C=C/c1ccc(O)cc1 the inhibition was 44.2% (active).
For Cc1ccc(CN(Cc2cccnc2)C(=S)Nc2cc(Cl)ccc2C)cc1, the inhibition was 64.7% (active).
In the case of CCc1cc2c(=O)c(-c3ccon3)c(N)oc2cc1OC, the inhibition is reported as -10.2% (inactive).
With COc1cc(/C(=C/c2ccccc2)c2ccccc2)c2c(c1)oc1ccccc12 the inhibition was -12.8% (inactive).
With O=C(COc1ccc(Cl)cc1)NC(=S)Nc1ccccc1N1CCOCC1 the inhibition was -32% (inactive).
For O=C(O)c1ccc2c3c(cccc13)C(=O)N(OS(=O)(=O)c1ccccc1)C2=O, the inhibition was -10.1% (inactive).
For CCOC(=O)CN(C(=O)COc1nc(-c2ccccc2)cc(C)c1C#N)c1ccc(F)cc1, the inhibition was -20.7% (inactive).
For N#Cc1ccc(C(=O)Nc2nc(-c3cccs3)c(C(=O)C(F)(F)F)s2)cc1, the inhibition was 25.4% (active).

Reference: PubChem BioAssay AID463079 (The Scripps Research Institute Molecular Screening Center, 2010)
